In the library only some 1.8% were active in any assay of this set; here they are far more common.
SIAE inh: inhibitors of human sialic acid acetylesterase SIAE; inhibition, % at 9.66 µM; SIAE FP-Rh probe binding, fluorescence polarization; 370,000 tested, 0.69% active; AID 1053197;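 active = inhibition above a cutoff: mean of compounds within the control limits plus 3 SD of those, cut at about 17% in these data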;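 note: 0% = plate median of compound wells and 100% = probe without SIAE protein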
Fam108B counter: Fam108B inhibition, counter-screen for RBBP9 inhibitors; AID 1947; recombinant Fam108B, FP-Rh probe fluorescence polarization; inhibition, % at 9.51 µM; 300,000 tested, 0.33% active;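 active = inhibition above the screen mean inhibition plus 3 SD, computed separately per campaign, cut at about 18% in these data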;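 note: inhibitors lower polarization as less probe binds the enzyme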
mABHD4 FP: inhibits mouse alpha/beta hydrolase domain 4. Q8VD66. purified mABHD4, FP-Rh probe fluorescence polarization. inhibition, % at 8.92 µM. 370,000 tested, 0.54% active. AID 720543;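 active = inhibition exceeding the mean over every tested compound plus 3 SD, cut at about 30% in these data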;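 note: 0% = plate median of compound wells and 100% = S159A mutant with DMSO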
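Material: mouse ABHD4 enzyme, wild type; Benchmarks: S159A mutant high control, sample median low control; Buffer or medium: HEPES pH 7.0, NaCl, Pluronic buffer; Signal: fluorescence polarization; Read-out: percent inhibition of probe binding, normalized to plate controls; Timing: pre-incubation 45 min, probe exposure 60 min, at 25 °C; Dosing: 8.92 µM, single dose.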
PME-1 inh: blocks human protein phosphatase methylesterase 1. 320,000 tested, 0.53% active. Q9Y570. inhibition, % at 5.9 µM. recombinant PME-1, FP-Rh probe fluorescence polarization. AID 2130;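 active = inhibition above the campaign mean of all compounds plus 3 SD, cut at about 26% in these data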;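 note: competitive labeling of PME-1 active site by serine hydrolase directed probe; 0% = PME-1 with DMSO and 100% = wells lacking PME-1 enzyme; inhibitors block probe labeling so polarization falls and inhibition rises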
TCR-CD3 inh: human TCR-CD3 binding inhibition; TAMRA-labeled TCR probe fluorescence, biochemical; inhibition, % at 9.4 µM; 360,000 tested, 0.37% active; in the data active = inhibition above about 19%;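 note: recombinant mutant TCR 2C K166C tagged with TAMRA read by polarization; 0% = receptor in buffer alone and 100% = receptor with positive control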
HTRA1 inhibitor: HTRA1 (human) protease inhibition | recombinant HTRA1, FP-rhodamine activity-based probe, fluorescence polarization | inhibition, % at 5.96 µM | 340,000 tested, 0.5% active; in the data active = inhibition above about 36%;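 note: 0% = enzyme with DMSO and 100% = wells lacking enzyme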
Target sequence (Q92743 whole entry, looked up): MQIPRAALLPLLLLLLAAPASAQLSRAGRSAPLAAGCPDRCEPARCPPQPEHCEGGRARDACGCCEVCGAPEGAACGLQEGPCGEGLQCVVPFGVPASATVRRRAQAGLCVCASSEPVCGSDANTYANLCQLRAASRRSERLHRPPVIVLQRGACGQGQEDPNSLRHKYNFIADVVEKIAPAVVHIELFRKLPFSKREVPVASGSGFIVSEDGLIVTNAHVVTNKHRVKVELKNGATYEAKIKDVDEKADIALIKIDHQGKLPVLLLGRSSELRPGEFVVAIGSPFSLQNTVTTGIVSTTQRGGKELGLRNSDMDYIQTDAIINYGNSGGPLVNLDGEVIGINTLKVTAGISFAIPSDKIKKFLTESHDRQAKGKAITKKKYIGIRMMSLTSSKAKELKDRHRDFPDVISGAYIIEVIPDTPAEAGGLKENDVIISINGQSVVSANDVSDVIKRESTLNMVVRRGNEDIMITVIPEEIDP
HTRA1 inh conf: confirmation of human HTRA1 inhibitors | shares compounds with HTRA1 inhibitor | recombinant HTRA1, FP-rhodamine activity-based probe, fluorescence polarization | inhibition, % at 5.96 µM | 1,600 tested, 66% active | AID 540248;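 active = mean inhibition over three repeats above a set limit taken from the earlier primary screen, cut at about 37% in these data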;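 note: 0% = HTRA1 with DMSO and 100% = wells lacking HTRA1; inhibitors block probe binding so polarization drops and inhibition rises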
Starred values were filed as active, the others as inactive; · = no result shown.

SMILES	SIAE inh	Fam108B counter	mABHD4 FP	PME-1 inh	TCR-CD3 inh	HTRA1 inhibitor	HTRA1 inh conf
COc1ccc(N2CC(C(=O)N/N=C/c3c[nH]c4ccccc34)CC2=O)cc1 (configuration not stated)	1	-1	4	9	0	3	·
CN(c1cc2c(c3c1ccn3C)C1CCC2O1)C1CCCCC1 (configuration not stated)	-2	·	2	·	3	·	·
CC(C)NC(=S)N/N=C/c1cc(Br)ccc1O	16	5	8	1	9	37*	49*
O=c1c2cc3cccnc3nc2ncn1Cc1cccs1	2	·	2	·	·	·	·
O=C(Oc1ccc(/C=N/NC(=O)c2ccccc2O)cc1)c1ccccc1	-4	-8	-6	-27	1	41*	-6
CCCCCCCCCCCCC/C=C/[C@@H](O)[C@@H](N)CO	-1	2	20	-7	10	38*	67*
CCOc1cc(N2CCOCC2)c(OCC)cc1NC(=O)c1nn(CC)c(=O)c2ccccc12	1	·	4	3	-3	41*	45*
CCC(=O)Nc1cccc(C2=NOC3(C2)C[C@@H](C(N)=O)N(C(=O)COc2ccc(Cl)cc2)C3)c1 (some centres not stated)	-6	-3	-4	2	1	-12	·
COc1cc(N=Nc2ccc(Br)cc2)cc(C=O)c1O	-8	·	12	·	12	46*	56*
O=C(NC(c1ccccc1)c1cc(Cl)c2cccnc2c1O)c1cccnc1 (configuration not stated)	-2	-3	6	-3	-7	·	·
O=C1C=C(O)c2[nH]c(=O)ccc2C1=O	1	·	17	·	9	47*	13
CCc1ccc(C(=O)/C=C2\Sc3ccccc3NC2=O)cc1	6	3	-9	5	10	59*	93*
Oc1cccc2ccc(/C=C/c3ccccc3Br)nc12	-13	-1	-3	-3	-6	52*	45*
COc1ccc(Cn2c(N)c(C#N)c3nc4ccccc4nc32)cc1	-3	2	-1	0	3	-25	·
CCOC(=O)c1cc2c(=Cc3ccc(N(C)C)cc3)c3ccccc3n2[n+]1C	-45	·	-68	·	-22	46*	2
CCCS(=O)(=O)NC(=O)C1(C)CCN(C(=O)c2cccc(OC(F)(F)F)c2)C1 (configuration not stated)	3	·	-4	·	-6	·	·
Cc1ccc(N=Cc2ccc[nH]2)c(O)c1	-4	5	8	7	-12	44*	21
CN1CCN(C(c2ccc(Br)cc2)c2cc(Cl)c3cccnc3c2O)CC1 (configuration not stated)	-4	-4	-5	6	-16	52*	70*
Cc1ccc(NC(=O)c2cccc3c2-c2ccccc2C3=O)c(C)c1	5	·	3	·	·	·	·
c1ccc2cc(-c3cc4ccccn4c3)ccc2c1	-3	2	12	0	-1	39*	14
Oc1cc2ccccc2cc1-c1n[nH]c(=S)o1	-4	8	23	8	2	48*	49*
O=C(N/N=C/c1sc(N2CCOCC2)nc1-c1ccccc1)c1ccccc1Cl	0	5	-3	0	0	-1	·
COCCN=c1scc(-c2cccs2)n1/N=C/c1ccc(O)c(O)c1O	-3	-2	55*	9	5	79*	67*
Cc1cc(-c2ccccc2)nc(N/N=C/c2ccc(O)cc2O)n1	14	7	24	40*	-2	41*	75*
COc1cc(C(=O)Oc2c(CN3CCOCC3)cc(Cl)c3cccnc23)cc(OC)c1OC	·	2	·	1	·	50*	71*
SMILES	SIAE inh	Fam108B counter	mABHD4 FP	PME-1 inh	TCR-CD3 inh	HTRA1 inhibitor	HTRA1 inh conf
O=c1oc2cc(O)c(Cl)cc2c2ccccc12	1	3	8	3	5	4	·
O=C(C[C@H]1C[C@@H]2c3cc(NS(=O)(=O)c4ccccc4)ccc3O[C@@H]2[C@H](CO)O1)N1CCOCC1	4	·	-12	·	-8	7	·
C=CCOC(=O)C1=C(C)N=c2sc(=C3C(=O)N(CC(=O)O)c4ccccc43)c(=O)n2C1c1ccc(OC)cc1 (configuration not stated)	5	·	18	·	·	·	·
CCOC(=O)C1CCCN(C2=C(NS(=O)(=O)c3ccc(Br)cc3)C(=O)c3ccccc3C2=O)C1 (configuration not stated)	13	6	25	15	3	46*	62*
O=C(N/N=C\c1ccc([N+](=O)[O-])s1)c1cncc(Br)c1	-6	10	2	5	-2	56*	52*
COc1ccccc1NS(=O)(=O)c1cccc(NC(=O)NCCCl)c1	0	-1	7	-1	-5	4	·
COc1cc(O)c2c(c1)OC(C)(C)CC2=O	0	-1	-6	5	5	3	·

Assay outcomes as filed in PubChem BioAssay.
